Compound activity as filed in PubChem BioAssay.
In the library only some 4.1% were active in any assay of this set; here they are far more common.
NS3 helicase inh = blocks Hepatitis C virus NS3 helicase unwinding; NS3 helicase DNA unwinding, Cy5 molecular beacon fluorescence; inhibition, % at 10.9 µM; 290,000 tested, 0.56% active;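 active means inhibition above the mean of all tested compounds plus 3 SD, set per campaign, cut at about 35% in these data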
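Compound dosing – single dose, 10.9 µM nominal final, DMSO 0.8% final · System – NS3 helicase fragment of HCV · Buffer or medium – MOPS pH 6.5, MgCl2, DTT, Tween20, BSA · Signal – Cy5 beacon fluorescence read at start and 1 h · Also added – annealed dual-labelled DNA beacon duplex, ATP-started · Schedule – 1 h at 25 °C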
MEKK2 WT-MEK5 = raises or lowers MEK5 binding to wildtype human MEKK2 PB1 domain. binding response (% of control), % at 10 µM. Q9Y2U5. 290,000 tested, 1.1% active. AID 1531. bead flow cytometry, Alexa488-MEK5 binding to MEKK2 WT; actives lie on both sides; in the data active means binding response below about 67% or above about 130%
T cruzi repl = T. cruzi replication inhibition | T. cruzi beta-gal in NIH3T3, luminescence, 90 h | inhibition, % (concentration not given with the values) | 300,000 tested, 1.4% active;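 active means mean inhibition across valid replicates above about 55%, limit read from the data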;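 further: signal also drops with host cell toxicity which is not excluded here; higher percent means less beta-gal luminescence so fewer parasites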
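compound dosing = single 50 nL compound addition per well in DMSO | material = NIH/3T3 host cells with β-galactosidase reporter T. cruzi | input = 5,000 host fibroblasts per well | timing = ≥90 h infection period, 3 h prior cell attachment | read-out basis = percent inhibition of parasite-derived β-gal signal | detection = GalScreen β-gal luminescence, detergent lysis, 60 min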
MEKK2 mut-MEK5 = signal of MEK5 binding to mutant human MEKK2 PB1 domain. bead flow cytometry, Alexa488-MEK5 binding to MEKK2 mutant. percent response, % at 10 µM. 290,000 tested, 0.35% active. AID 1530; in the data active means percent response above about 24%, passing the limit was not always enough
FID counter = counter-screen for HCV NS3 helicase inhibitors: DNA intercalator displacement | inhibition, % at 7.9 µM | AID 1845 | 290,000 tested, 0.17% active | DNA fluorescent intercalator displacement, fluorescence; in the data active means inhibition above about 37%;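 further: higher means more ethidium bromide displaced from hairpin DNA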
MEKK3 PB1 HTS = raises or lowers MEK5 binding to the human MEKK3 PB1 domain; Q99759; bead-based flow cytometry, Alexa488-MEK5 binding to MEKK3; actives lie on both sides; 0 = blocked by unlabeled MEK5, 100 = vehicle; binding response (% of control), % at 10 µM; 290,000 tested, 1.4% active; AID 1529;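 active means binding response more than 3 SD above or below the average of its plate-row segment, actives on both sides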;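 further: Alexa488 bead fluorescence after subtracting the streptavidin-only scavenger bead signal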
Target sequence (Q99759 whole entry, looked up, the tested form may be a part): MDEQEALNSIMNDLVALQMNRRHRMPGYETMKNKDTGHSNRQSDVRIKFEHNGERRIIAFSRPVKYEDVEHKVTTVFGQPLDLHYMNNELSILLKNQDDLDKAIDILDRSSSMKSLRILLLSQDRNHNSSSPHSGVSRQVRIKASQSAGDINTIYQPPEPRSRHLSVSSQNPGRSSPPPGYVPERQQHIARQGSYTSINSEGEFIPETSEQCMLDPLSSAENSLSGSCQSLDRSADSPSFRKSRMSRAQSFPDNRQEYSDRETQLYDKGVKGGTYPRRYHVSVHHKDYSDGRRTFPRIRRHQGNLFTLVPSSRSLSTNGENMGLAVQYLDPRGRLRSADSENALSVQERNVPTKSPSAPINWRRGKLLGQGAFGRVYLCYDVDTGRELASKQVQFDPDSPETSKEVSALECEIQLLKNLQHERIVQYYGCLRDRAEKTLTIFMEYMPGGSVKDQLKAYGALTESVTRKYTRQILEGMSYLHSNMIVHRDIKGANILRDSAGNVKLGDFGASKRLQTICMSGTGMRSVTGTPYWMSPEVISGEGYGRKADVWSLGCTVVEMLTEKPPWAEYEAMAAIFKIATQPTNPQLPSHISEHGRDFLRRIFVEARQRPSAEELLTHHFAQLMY
MEKK2wt confirm = raises or lowers MEK5 binding to wildtype human MEKK2, retest | shares compounds with MEKK3 PB1 HTS | AID 1892 | binding response (% of control), % at 10 µM | bead flow cytometry, Alexa488-MEK5 binding to MEKK2 WT; actives lie on both sides | 5,900 tested, 2.4% active; in the data active means binding response below about 16% or above about 210%; inactive means in between
MEKK2mut-MEK5 = signal of MEK5 binding to mutant human MEKK2, retest | shares compounds with MEKK3 PB1 HTS | bead flow cytometry, Alexa488-MEK5 binding to MEKK2 mutant | percent response, % at 10 µM | 5,900 tested, 2% active; in the data active means percent response mostly above about 71%, no sharp cut-off; inactive means mostly below about 38%;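 further: higher means compound restores mutant binding toward wildtype level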
MEKK3 confirm = MEKK3-MEK5 PB1 inhibition, single concentration confirmation | shares compounds with MEKK3 PB1 HTS | bead flow cytometry, Alexa488-MEK5 binding to MEKK3; active compounds read low | binding response (% of control), % at 10 µM | 5,900 tested, 1.8% active;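 active means binding response below 72% of control, or above a set upper limit, though filed actives all read lower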;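 further: lower values mean stronger disruption of MEK5 binding to MEKK3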
Of the large screens only hits and unclear results are named; the others gave an inactive call (follow-up assays come after a bar, where shown); [ ] = another dose, or the depositor's remark.

C#CCOCCOCCOCCNc1nc(N2CCN(C(=O)[C@H](CCCCN)n3cc([C@@H](N)C(C)CC)nn3)CC2)nc(N2CCN(C(=O)[C@H](CCCCN)n3cc([C@@H](N)CC(C)C)nn3)CC2)n1 (stereo partly specified)	MEKK2 WT-MEK5 180, MEKK2 mut-MEK5 60, FID counter 62 | MEKK2wt confirm inactive | MEKK2mut-MEK5 inactive | MEKK3 confirm inactive
Oc1ccccc1/C=N/Nc1cc(N2CCCC2)nc(N2CCCC2)n1	MEKK2 WT-MEK5 181.0, T cruzi repl 57.0 | MEKK2wt confirm inactive | MEKK2mut-MEK5 inactive | MEKK3 confirm inactive
COc1cc(/C=C2\SC(=S)N(N3CCOCC3)C2=O)ccc1O	none
c1ccc(SCCOCCN2CCc3ccccc3C2)cc1	T cruzi repl inconclusive
Cc1ccc(-c2cn3cccnc3n2)cc1NC(=O)c1cccs1	MEKK3 PB1 HTS 133 | MEKK2wt confirm inactive | MEKK2mut-MEK5 inactive | MEKK3 confirm inactive
N/C(=N\N=C/c1ccc(F)cc1)N/N=C\c1ccc(F)cc1	MEKK2 WT-MEK5 159.0, MEKK2 mut-MEK5 31.0 | MEKK2wt confirm inactive | MEKK2mut-MEK5 inactive | MEKK3 confirm inactive
CCOC(=O)N1CCN(C(=O)CN(c2ccccc2OC)S(=O)(=O)c2ccc(C)cc2)CC1	MEKK2 WT-MEK5 18[inhibitor], MEKK3 PB1 HTS 12[inhibitor] | MEKK2wt confirm inactive | MEKK2mut-MEK5 inactive | MEKK3 confirm inactive
COc1nc(NCCc2ccc(OC)c(OC)c2)nc(OC)n1	none
COCCNC(=O)Cn1c(=O)n(CCCCCC(=O)Nc2ccccc2)c(=O)c2sccc21	MEKK3 PB1 HTS 135.0 | MEKK2wt confirm inactive | MEKK2mut-MEK5 inactive | MEKK3 confirm inactive
COc1ccc(-c2noc(CN3CCCC(OCc4ccccn4)C3)n2)cc1 (stereo unspecified)	none
CCOC(=O)c1ccc(-n2ccnc2)c(NC(=O)c2ccc(C(C)(C)C)cc2)c1	T cruzi repl inconclusive
O=C(NCC1CCCO1)C1CCCN1C(=O)Nc1ccc(Cl)c(Cl)c1 (stereo unspecified)	MEKK2 WT-MEK5 5.0[inhibitor], MEKK3 PB1 HTS 4.0[inhibitor] | MEKK2wt confirm inactive | MEKK2mut-MEK5 inactive | MEKK3 confirm inactive
COc1ccc(OC)c(Nc2nc(NCc3ccco3)c3ccccc3n2)c1	MEKK2 WT-MEK5 206.0, MEKK2 mut-MEK5 24.0 | MEKK2wt confirm inactive | MEKK2mut-MEK5 inactive | MEKK3 confirm inactive
COc1ccc(-c2csc(NC(=O)C3CCCCN3S(=O)(=O)c3ccccc3)n2)cc1 (stereo unspecified)	MEKK3 PB1 HTS 80[inhibitor] | MEKK2wt confirm inactive | MEKK2mut-MEK5 inactive | MEKK3 confirm inactive
Cc1ccc(N=Cc2sc(O)c3ccccc23)c(C)c1	MEKK2 WT-MEK5 135 | MEKK2wt confirm inactive | MEKK2mut-MEK5 inactive | MEKK3 confirm inactive
CCC(C)(C)n1nnnc1CN(Cc1cccs1)Cc1cc2cc(OC)ccc2[nH]c1=O	none (no result: NS3 helicase inh, FID counter)
O=[N+]([O-])c1ccc(N2CCCCC2)cc1NCCOc1ccccc1	none
C#CCOCCOCCOCCNc1nc(N2CCN(C(=O)[C@H](Cc3ccc(O)cc3)n3cc([C@@H](N)C(C)CC)nn3)CC2)nc(N2CCN(C(=O)[C@H](Cc3cc4ccccc4[nH]3)n3cc([C@@H](N)C(C)CC)nn3)CC2)n1 (stereo partly specified)	MEKK2 WT-MEK5 208, MEKK2 mut-MEK5 59, FID counter 51 | MEKK2wt confirm inactive | MEKK2mut-MEK5 inactive | MEKK3 confirm inactive
O=C(NCCCCc1ccccc1)C1CC(c2ccc(C(F)(F)F)cc2)=NO1 (stereo unspecified)	none (no result: NS3 helicase inh, FID counter)
Cc1ccc2[nH]cc(CCNC(=O)CN3C(=O)c4ccccc4C3=O)c2c1	MEKK3 PB1 HTS 147.0 | MEKK2wt confirm inactive | MEKK2mut-MEK5 inactive | MEKK3 confirm inactive
O=C(Nc1cccc(NC(=O)c2ncn[nH]2)c1)c1cccc(Cl)c1	none
CCC(OC(=O)C1=Cc2ccccc2OC1)C(=O)NC1CCCC1 (stereo unspecified)	MEKK3 PB1 HTS 126.0 | MEKK2wt confirm inactive | MEKK2mut-MEK5 inactive | MEKK3 confirm inactive
COc1ccccc1-n1c(CNC(=O)c2cccc([N+](=O)[O-])c2C)n[nH]c1=S	MEKK2 WT-MEK5 36[inhibitor], MEKK3 PB1 HTS 26[inhibitor] | MEKK2wt confirm inactive | MEKK2mut-MEK5 inactive | MEKK3 confirm inactive
O=C1CN(S(=O)(=O)c2ccc([N+](=O)[O-])cc2)CC(=O)N1	none
O=C1c2ccccc2C(=O)N1OCCOCCOCCON1C(=O)c2ccccc2C1=O	none
COc1cccc(C(=O)NCCCN2CCN(CCCNC(=O)c3cccc(OC)c3)CC2)c1	MEKK3 PB1 HTS 128 | MEKK2wt confirm inactive | MEKK2mut-MEK5 inactive | MEKK3 confirm inactive
CC(=O)c1cccc(CN2CCC(C(=O)Nc3ccc(-c4cccc(C)c4)cc3)CC2)c1	MEKK2 WT-MEK5 176 | MEKK2wt confirm inactive | MEKK2mut-MEK5 inactive | MEKK3 confirm inactive
COC(=O)c1ccc(CSc2nnc(-c3ccc4c(c3)OCO4)n2-c2ccccc2)o1	MEKK3 PB1 HTS 131 | MEKK2wt confirm inactive | MEKK2mut-MEK5 inactive | MEKK3 confirm inactive
CC(=O)/C(=N\Nc1cccc(Cl)c1)Sc1cccc2cccnc12	none
CC(=O)N/N=C/c1ccc(OCCOc2ccc(Br)cc2)cc1	none
O=C(O)COc1ccccc1/C=N/NC(=O)CSc1nc2ccccc2n1Cc1ccc(Cl)cc1	MEKK3 PB1 HTS 50[inhibitor] | MEKK2wt confirm inactive | MEKK2mut-MEK5 inactive | MEKK3 confirm inactive
Cc1ccc2c(c1)C(c1ccccc1)N(C(=O)c1cccc([N+](=O)[O-])c1)CC(=O)N2 (stereo unspecified)	none
N#CC(C#N)=C1C=CC=CN1/C(=C\c1ccco1)C(=O)c1ccccc1	none (no result: T cruzi repl)
COc1ccc(CNC(=O)C(C)Cc2ccccc2)cc1O (stereo unspecified)	none
COc1ccc(N2CCN(C(=O)CNC(=O)c3cccc(Br)c3)CC2)cc1	none
CC(NC(=O)c1ccc([N+](=O)[O-])cc1[N+](=O)[O-])c1ccc(-c2ccccc2)cc1 (stereo unspecified)	none
COc1ccccc1-c1nc(S(=O)(=O)c2ccccc2)c(N2CCOCC2)o1	none
CCN(CC)S(=O)(=O)c1ccc(C)c(NC(=O)Cn2cnc3cc([N+](=O)[O-])ccc3c2=O)c1	T cruzi repl 85.5, MEKK3 PB1 HTS 69.0[inhibitor] | MEKK2wt confirm inactive | MEKK2mut-MEK5 inactive | MEKK3 confirm inactive
Cc1ccc(C(C(=O)NC2CCCC2)N(Cc2ccc(F)cc2)C(=O)c2csnn2)o1 (stereo unspecified)	MEKK2 WT-MEK5 3.0[inhibitor], MEKK3 PB1 HTS 3.0[inhibitor] | MEKK2wt confirm inactive | MEKK2mut-MEK5 inactive | MEKK3 confirm inactive
CNc1ccc(Br)cc(C(=O)/C=C/c2cccc(OC)c2OC)c1=O	none
C=CCNC(=S)Nc1ccccc1	MEKK3 PB1 HTS 79[inhibitor] | MEKK2wt confirm inactive | MEKK2mut-MEK5 inactive | MEKK3 confirm inactive
O=C(OC(C(=O)NC1CCCC1)c1ccncc1)C1=Cc2ccccc2OC1 (stereo unspecified)	none
CC(C)c1ccc(OCC(=O)Nc2ccccc2C(=O)N2CCOCC2)cc1	none
